In ChEMBL document CHEMBL4257498, “Antitumor effects of melanin from Lachnum YM226 and its derivative in H22 tumor-bearing mice” (Medchemcomm, 2018):
Active and inactive are the calls of the source. The rule behind the calls is not given here.

How the values were obtained:
Mus musculus [1] = assay: Immunostimulatory activity in Kunming mouse implanted with mouse H22 cells assessed as increase in serum IL-2 level at 200 mg/kg, ig once daily for 12 days measured at 24 hrs post last dose by ELISA; assay type: functional, organism-based
How it was run: (§1)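 Serum came from H22 sc tumor-bearing mice dosed intragastrically once daily for 12 days, collected 24 h after the last dose from the orbital plexus (3000g, 10 min, stored at –80 °C). IL-2, IL-6, TNF-α, IFN-γ, VEGF and bFGF were measured by commercial ELISA kits following the manufacturer's protocol.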

Mus musculus [2] = assay: Immunostimulatory activity in Kunming mouse implanted with mouse H22 cells assessed as increase in serum IL-6 level at 200 mg/kg, ig once daily for 12 days measured at 24 hrs post last dose by ELISA; assay type: functional, organism-based; how it was run: as §1
Mus musculus [3] = assay: Toxicity in Kunming mouse implanted with mouse H22 cells assessed as increase in body weight at 200 mg/kg, ig once daily for 12 days measured every 3 days during compound dosing; assay type: organism-based; conditions: in vivo, po
How it was run: (§2)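 H22 sc tumor-bearing mice were dosed intragastrically once daily for 12 days (0.2 mL, n = 10). Mice were weighed every three days and doses adjusted accordingly. Body weight gain = (final – initial body weight)/initial body weight.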

Mus musculus [4] = assay: Toxicity in Kunming mouse implanted with mouse H22 cells assessed as increase in body weight at 50 mg/kg, ig once daily for 12 days measured every 3 days during compound dosing; assay type: organism-based; conditions: in vivo, po; how it was run: as §2
H22 [5] = assay: Antitumor activity against mouse H22 cells implanted in Kunming mouse assessed as tumor growth inhibition at 50 mg/kg, ig once daily for 12 days measured at 24 hrs post last dose relative to control; assay type: functional; conditions: H22, po, read-out: TGI
How it was run: (§3)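 Sc H22 implant (0.2 mL, 1 × 10^6 cells per mL, right axilla). Intragastric dosing started 3 days later, once daily for 12 days in 0.2 mL; saline control; 10 mice per group. Tumors were excised and weighed 24 h after the last dose. Inhibition rate = (1 – mean treated tumor weight/mean model tumor weight) × 100%. Caliper volume taken every 2 days as A × B2/2.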

H22 [6] = assay: Antitumor activity against mouse H22 cells implanted in Kunming mouse assessed as tumor growth inhibition at 200 mg/kg, ig once daily for 12 days measured at 24 hrs post last dose relative to control; assay type: functional; conditions: H22, po, read-out: TGI; how it was run: as §3
H22 [7] = assay: Antitumor activity against mouse H22 cells implanted in Kunming mouse assessed as tumor growth inhibition administered ig once daily for 12 days measured at 24 hrs post last dose; assay type: functional; how it was run: as §3
Mus musculus [8] = assay: Immunosuppressive effect in Kunming mouse implanted with mouse H22 cells assessed as liver index at 50 mg/kg, ig once daily for 12 days measured at 24 hrs post last dose (reference value: 4.17 +/- 0.68%); assay type: ADME, organism-based; conditions: in vivo, po
Mus musculus [9] = assay: Immunosuppressive effect in Kunming mouse implanted with mouse H22 cells assessed as liver index at 200 mg/kg, ig once daily for 12 days measured at 24 hrs post last dose (reference value: 4.17 +/- 0.68%); assay type: ADME, organism-based; conditions: in vivo, po
Mus musculus [10] = assay: Immunosuppressive effect in Kunming mouse implanted with mouse H22 cells assessed as spleen index at 50 mg/kg, ig once daily for 12 days measured at 24 hrs post last dose (reference value: 0.54 +/- 0.09%); assay type: ADME, organism-based; conditions: in vivo, po
Mus musculus [11] = assay: Immunosuppressive effect in Kunming mouse implanted with mouse H22 cells assessed as spleen index at 200 mg/kg, ig once daily for 12 days measured at 24 hrs post last dose (reference value: 0.54 +/- 0.09%); assay type: ADME, organism-based; conditions: in vivo, po
Mus musculus [12] = assay: Immunosuppressive effect in Kunming mouse implanted with mouse H22 cells assessed as thymus index at 50 mg/kg, ig once daily for 12 days measured at 24 hrs post last dose (reference value: 0.13 +/- 0.06%); assay type: ADME, organism-based; conditions: in vivo, po
Mus musculus [13] = assay: Immunosuppressive effect in Kunming mouse implanted with mouse H22 cells assessed as thymus index at 200 mg/kg, ig once daily for 12 days measured at 24 hrs post last dose (reference value: 0.13 +/- 0.06%); assay type: ADME, organism-based; conditions: in vivo, po
Mus musculus [14] = assay: Hepatotoxicity in Kunming mouse implanted with mouse H22 cells assessed as increase in serum ALT level at 50 to 200 mg/kg, ig once daily for 12 days measured at 24 hrs post last dose; assay type: toxicity, organism-based; conditions: in vivo, po
How it was run: (§4)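 Mice bore sc H22 tumors and received intragastric doses once daily for 12 days (n = 10). Blood was drawn from the orbital venous plexus 24 h after the last dose. It was allowed to clot and centrifuged at 3000g for 10 min, and the serum was stored at –80 °C. AST, ALT, CRE, BUN and UA were measured with commercial kits.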

Mus musculus [15] = assay: Hepatotoxicity in Kunming mouse implanted with mouse H22 cells assessed as increase in serum AST level at 50 to 200 mg/kg, ig once daily for 12 days measured at 24 hrs post last dose; assay type: toxicity, organism-based; conditions: in vivo, po; how it was run: as §4
Mus musculus [16] = assay: Renal toxicity in Kunming mouse implanted with mouse H22 cells assessed as increase in serum BUN level at 50 to 200 mg/kg, ig once daily for 12 days measured at 24 hrs post last dose; assay type: organism-based; conditions: in vivo, po; how it was run: as §4
Mus musculus [17] = assay: Renal toxicity in Kunming mouse implanted with mouse H22 cells assessed as increase in serum UA level at 50 to 200 mg/kg, ig once daily for 12 days measured at 24 hrs post last dose; assay type: organism-based; conditions: in vivo, po; how it was run: as §4
Mus musculus [18] = assay: Renal toxicity in Kunming mouse implanted with mouse H22 cells assessed as increase in serum CRE level at 50 to 200 mg/kg, ig once daily for 12 days measured at 24 hrs post last dose; assay type: organism-based; conditions: in vivo, po; how it was run: as §4
Mus musculus [19] = assay: Immunostimulatory activity in Kunming mouse implanted with mouse H22 cells assessed as increase in serum IL-2 level at 50 mg/kg, ig once daily for 12 days measured at 24 hrs post last dose by ELISA; assay type: functional, organism-based; how it was run: as §1
Mus musculus [20] = assay: Immunostimulatory activity in Kunming mouse implanted with mouse H22 cells assessed as increase in serum IL-6 level at 50 mg/kg, ig once daily for 12 days measured at 24 hrs post last dose by ELISA; assay type: functional, organism-based; how it was run: as §1
Mus musculus [21] = assay: Immunostimulatory activity in Kunming mouse implanted with mouse H22 cells assessed as increase in serum TNFalpha level at 200 mg/kg, ig once daily for 12 days measured at 24 hrs post last dose by ELISA; assay type: functional, organism-based; how it was run: as §1
Mus musculus [22] = assay: Immunostimulatory activity in Kunming mouse implanted with mouse H22 cells assessed as increase in serum IFNgamma level at 200 mg/kg, ig once daily for 12 days measured at 24 hrs post last dose by ELISA; assay type: functional, organism-based; how it was run: as §1
Mus musculus [23] = assay: Decrease in serum VEGF level in Kunming mouse implanted with mouse H22 cells at 50 to 200 mg/kg, ig once daily for 12 days measured at 24 hrs post last dose by ELISA; assay type: functional, organism-based; how it was run: as §1
Mus musculus [24] = assay: Decrease in serum bFGF level in Kunming mouse implanted with mouse H22 cells at 50 to 200 mg/kg, ig once daily for 12 days measured at 24 hrs post last dose by ELISA; assay type: functional, organism-based; how it was run: as §1
H22 [25] = assay: Antitumor activity against mouse H22 cells implanted in Kunming mouse assessed as decrease in nuclear to cytoplasmic ratio at 50 to 200 mg/kg, ig once daily for 12 days measured at 24 hrs post last dose by hematoxylin and eosin staining based microscopic method; assay type: functional, organism-based
How it was run: (§5)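 H22 cells given 0.2 mL of 1 × 10^6 cells per mL subcutaneously in the right axilla. Treatment began on day 3, […]. Dosing was intragastric in saline, once daily for 12 days, n = 10 per group. Mice were killed 24 h after the last dose. Tumors were fixed in buffered neutral 10% formalin, paraffin-embedded, cut at 4 μm, HE-stained and examined by light microscopy at 400×.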

H22 [26] = assay: Antitumor activity against mouse H22 cells implanted in Kunming mouse assessed as necrotic and apoptotic region at 50 to 200 mg/kg, ig once daily for 12 days measured at 24 hrs post last dose by hematoxylin and eosin staining based microscopic method; assay type: functional, organism-based; how it was run: as §5
H22 [27] = assay: Antitumor activity against mouse H22 cells implanted in Kunming mouse assessed as decrease in hepatoma cell density at 200 mg/kg, ig once daily for 12 days measured at 24 hrs post last dose by hematoxylin and eosin staining based microscopic method; assay type: functional, organism-based; how it was run: as §5
Mus musculus [28] = assay: Decrease in leukocyte infiltration in Kunming mouse implanted with mouse H22 cells at 50 to 200 mg/kg, ig once daily for 12 days measured at 24 hrs post last dose by hematoxylin and eosin staining based microscopic method; assay type: functional, organism-based; how it was run: as §5
Mus musculus [29] = assay: Decrease in tumor hemorrhage in Kunming mouse implanted with mouse H22 cells at 50 to 200 mg/kg, ig once daily for 12 days measured at 24 hrs post last dose by hematoxylin and eosin staining based microscopic method; assay type: functional, organism-based; how it was run: as §5

COc1c(O)cc2cc(C(=O)O)n(C)c2c1C1=c2cc(C(=O)O)[nH]c2=C(Cc2cc(C(=O)O)[nH]c2C(=O)O)C(=O)C1=O
Activity (Mus musculus [1]): Active
Activity (Mus musculus [2]): Active
Activity (Mus musculus [3]): 7.56 g
Activity (Mus musculus [4]): 8.2 g
inhibition in vivo at 50 mg/kg (H22 [5]): 32.3%
inhibition in vivo at 200 mg/kg (H22 [6]): 35%
TGI (H22 [7]): Dose-dependent effect
Activity_index (Mus musculus [8]): 3.72%
Activity_index (Mus musculus [9]): 3.79%
Activity_index (Mus musculus [10]): 0.48%
Activity_index (Mus musculus [11]): 0.48%
Activity_index (Mus musculus [12]): 0.15%
Activity_index (Mus musculus [13]): 0.16%
Activity (Mus musculus [14]): Non-Toxic
Activity (Mus musculus [15]): Non-Toxic
Activity (Mus musculus [16]): Non-Toxic
Activity (Mus musculus [17]): Non-Toxic
Activity (Mus musculus [18]): Non-Toxic
Activity (Mus musculus [19]): Active
Activity (Mus musculus [20]): Active
Activity (Mus musculus [21]): Active
Activity (Mus musculus [22]): Active
Activity (Mus musculus [23]): Active
Activity (Mus musculus [24]): Active
Activity (H22 [25]): Active
Activity (H22 [26]): Active
Activity (H22 [27]): Active
Activity (Mus musculus [28]): Active
Activity (Mus musculus [29]): Active
